Experimental findings from paper PMC10839140 (Iranian Journal of Medical Sciences, 2024) are described below.

The subject of assay [1] is fibroblast cell line. Kind of assay: MTT cytotoxicity assay, fibroblast cells. It is filed as cell-based. Particulars: for IC50: Fibroblast, read-out: half-maximal inhibitory concentration; for percentage of cell viability was reduced by: fibroblast cells treated for 48 hours (abstract; concentration not stated there).
Assay [2] deals with HEK-293 cell line. Kind of assay: Real-time PCR of apoptosis and cell cycle genes, HEK-293 cells. It is filed as cell-based. Particulars: 24 and 48 hours, PINO 575, LARI 500, PTOX 0.175 μM, vs untreated cells. The method in brief:
(§1)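 Cells grown at 37 °C, 5% CO₂: HEK-293 in DMEM/F12 with 10% FBS and penicillin/streptomycin, SkBr3 in supplemented DMEM. Vehicle control was methanol at 1% v/v final. Total RNA was DNase I-treated, and 3 µg was reverse-transcribed. Real-time PCR used GAPDH as the internal control and no-cDNA negative controls. Fold change was calculated by 2^-ΔΔCT, as the mean±SD of three experiments.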

The subject of assay [3] is HEK-293 cell line. Nature of the assay: MTT cytotoxicity assay, HEK-293 cells. It is filed as cell-based. The following applies: for IC50: read-out: half-maximal inhibitory concentration.
The test system of assay [4] is SkBr3 breast cancer cell line. Kind of assay: MTT cytotoxicity assay, SkBr3 cells. Type of assay: cell-based, human. Particulars: read-out: half-maximal inhibitory concentration.
Assay [5] concerns SkBr3 breast cancer cell line. Nature of the assay: Real-time PCR of apoptosis and cell cycle genes, SkBr3 cells. It is filed as cell-based, human. Particulars: 24 and 48 hours, PINO 575, LARI 500, PTOX 0.175 μM, vs untreated cells. The method in brief: as §1
The subject of assay [6] is HEK-293 cell line. Nature of the assay: Apoptosis analysis, annexin V-FITC/PI flow cytometry, HEK-293 cells. Type of assay: cell-based. Particulars: PINO 575 μM, LARI 500 μM. Background: In flow cytometry, cells or beads pass a laser one at a time.
For assay [7], the system named is SkBr3 breast cancer cell line. Nature of the assay: Apoptosis analysis, annexin V-FITC/PI flow cytometry, SkBr3 cells. It is filed as cell-based, human. The following applies: PINO 575 μM, LARI 500 μM.
The test system of assay [8] is fibroblast cell line. Nature of the assay: Apoptosis analysis, annexin V-FITC/PI flow cytometry, fibroblast cells. Type of assay: cell-based. Particulars: PINO 575 μM, LARI 500 μM.

Read-outs that look alike come from different tables or passages of the source.

In the case of `COc1cc([C@@H]2c3cc4c(cc3[C@H](O)[C@H]3COC(=O)[C@H]23)OCO4)cc(OC)c1OC` [Podophyllotoxin, reference compound], the IC50 in assay [1] (24 h) is 0.175 µM; in assay [1] (48 h), 0.075 µM; in assay [3] (Homo sapiens, HEK293, 24 h) it was 0.15 µM; in assay [3] (Homo sapiens, HEK293, 48 h) it was 0.075 µM; in assay [4] (Homo sapiens, SK-BR-3, 24 h), 0.3 µM; in assay [4] (Homo sapiens, SK-BR-3, 48 h), 0.175 µM. The “percentage of cell viability was reduced by” value in assay [1] was found to be 36%. The “cell viability was reduced by up to” value in assay [1] (fibroblast, 48 hours, PTOX at 0.175 μM) was not above 36%. Also, the “expression of pro-apoptotic BAX and FAS genes and CDKN1A inhibitory gene” value in assay [2] and in assay [5] was “significantly overexpressed” throughout.
Broadly, the cell viability is a per cent measure of how many cells are alive, often set against a control. Low values mean a greater loss of cells, high ones better survival. Take Pinoresinol: the “percentage of cell viability was reduced by” value in assay [1] is recorded as 49%. Also, the cell viability stood at 49% in assay [1] (fibroblast, 48 hours, PINO at 575 μM, LARI at 500 μM) and 49% in assay [3] (HEK-293, 48 hours, PINO at 575 μM, LARI at 500 μM). The IC50 in assay [1] (48-hour treatment, MTT) was found to be 550 µM; in assay [3] (HEK-293, 24-hour treatment, MTT), 600 µM; in assay [3] (HEK-293, 48-hour treatment, MTT), 550 µM; in assay [4] (SkBr3, 24-hour treatment, MTT) it was 675 µM; in assay [4] (SkBr3, 48-hour treatment, MTT), 575 µM. The “expression of pro-apoptotic BAX and FAS genes and CDKN1A inhibitory gene” value in assay [2] and in assay [5] was “significantly overexpressed” each time. Further, the “increase of apoptosis compared to control cells” value in assay [6] (HEK-293, 24 hours) turned out to be 6.6 fold; in assay [6] (HEK-293, 48 hours) it was 9 fold; in assay [7] (SKBR3, 24 hours), 9 fold; in assay [7] (SKBR3, 48 hours), 11 fold; in assay [8] (24 hours) it was 5.2 fold; in assay [8] (48 hours), 10.5 fold.
With `COc1cc(C[C@H]2CO[C@H](c3ccc(O)c(OC)c3)[C@H]2CO)ccc1O` [Lariciresinol, lariciresinol], the IC50 in assay [1] (24 h) is 475 µM; in assay [1] (48 h), 400 µM; in assay [3] (Homo sapiens, HEK293, 24 h), 550 µM; in assay [3] (Homo sapiens, HEK293, 48 h), 475 µM; in assay [4] (Homo sapiens, SK-BR-3, 24 h), 600 µM; in assay [4] (Homo sapiens, SK-BR-3, 48 h), 500 µM. Besides, in assay [1], the “percentage of cell viability was reduced by” value worked out at 47%. Also, the “expression of pro-apoptotic BAX and FAS genes and CDKN1A inhibitory gene” value in assay [2] and in assay [5] was “significantly overexpressed” each time. For the same compound, the “increase of apoptosis compared to control cells” value in assay [6] (HEK-293, 24 hours) was found to be 6.7 fold; in assay [6] (HEK-293, 48 hours) it was 7.4 fold; in assay [7] (SKBR3, 24 hours), 10.7 fold; in assay [7] (SKBR3, 48 hours) it was 12.7 fold; in assay [8] (24 hours) it was 7.4 fold; in assay [8] (48 hours) it was 20.2 fold.
